Bioassay records deposited in PubChem BioAssay by several laboratories.
Rows were chosen to be rich in hits. Some 2.4% of all compounds tested hit in one or more screens of this group.
Rpn11 inh: Rpn11 (PSMD14) deubiquitinase inhibitors, primary screen, biochemical, fluorescence polarization, uHTS; human 26S proteasome, Ub4-pepOG fluorescence polarization; 20S core pre-blocked with epoxomicin; inhibition, % at 20 µM; 360,000 tested, 0.59% active; AID 588493, 2011;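 active = inhibition at 20 µM, scaled to each plate's controls, above about 33%, limit read from the data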
Rin1 Abl inh: inhibitors of Rin1-Abl protein binding, primary screen, biochemical, TR-FRET. inhibition, % at 7.35 µM. 360,000 tested, 0.4% active. AID 588664, 2011; in the data active = inhibition above about 5%, passing the limit was not always enough
Target sequence (P00519 whole entry, looked up): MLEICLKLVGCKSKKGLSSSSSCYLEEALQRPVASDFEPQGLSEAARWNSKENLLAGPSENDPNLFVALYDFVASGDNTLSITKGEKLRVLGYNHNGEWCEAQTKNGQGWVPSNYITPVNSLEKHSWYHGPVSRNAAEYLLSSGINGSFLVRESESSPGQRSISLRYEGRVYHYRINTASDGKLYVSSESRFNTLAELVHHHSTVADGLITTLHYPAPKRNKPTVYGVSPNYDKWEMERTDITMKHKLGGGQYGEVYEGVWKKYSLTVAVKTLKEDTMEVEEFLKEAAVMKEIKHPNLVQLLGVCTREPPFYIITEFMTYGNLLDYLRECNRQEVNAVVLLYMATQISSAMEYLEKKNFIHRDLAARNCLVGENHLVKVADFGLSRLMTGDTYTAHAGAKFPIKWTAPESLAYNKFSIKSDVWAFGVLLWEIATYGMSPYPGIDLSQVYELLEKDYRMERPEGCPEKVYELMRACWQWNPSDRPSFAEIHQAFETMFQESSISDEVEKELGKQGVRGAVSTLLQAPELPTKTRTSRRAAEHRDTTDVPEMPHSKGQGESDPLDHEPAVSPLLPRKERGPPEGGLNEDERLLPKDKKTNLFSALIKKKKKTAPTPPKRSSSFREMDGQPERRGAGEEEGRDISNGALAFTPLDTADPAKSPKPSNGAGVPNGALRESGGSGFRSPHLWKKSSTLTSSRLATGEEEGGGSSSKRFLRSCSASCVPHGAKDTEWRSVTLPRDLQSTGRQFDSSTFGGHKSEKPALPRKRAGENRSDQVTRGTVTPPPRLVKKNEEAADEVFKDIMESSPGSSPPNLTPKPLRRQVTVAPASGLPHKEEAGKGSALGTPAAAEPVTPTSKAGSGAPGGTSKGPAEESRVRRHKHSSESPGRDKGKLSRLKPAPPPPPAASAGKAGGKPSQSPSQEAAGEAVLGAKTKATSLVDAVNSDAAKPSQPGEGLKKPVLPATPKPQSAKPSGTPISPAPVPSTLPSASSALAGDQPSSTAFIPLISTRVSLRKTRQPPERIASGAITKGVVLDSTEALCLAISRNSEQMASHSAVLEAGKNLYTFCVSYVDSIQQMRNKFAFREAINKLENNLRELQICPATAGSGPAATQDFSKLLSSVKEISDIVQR
Target sequence (Q13671 whole entry, looked up): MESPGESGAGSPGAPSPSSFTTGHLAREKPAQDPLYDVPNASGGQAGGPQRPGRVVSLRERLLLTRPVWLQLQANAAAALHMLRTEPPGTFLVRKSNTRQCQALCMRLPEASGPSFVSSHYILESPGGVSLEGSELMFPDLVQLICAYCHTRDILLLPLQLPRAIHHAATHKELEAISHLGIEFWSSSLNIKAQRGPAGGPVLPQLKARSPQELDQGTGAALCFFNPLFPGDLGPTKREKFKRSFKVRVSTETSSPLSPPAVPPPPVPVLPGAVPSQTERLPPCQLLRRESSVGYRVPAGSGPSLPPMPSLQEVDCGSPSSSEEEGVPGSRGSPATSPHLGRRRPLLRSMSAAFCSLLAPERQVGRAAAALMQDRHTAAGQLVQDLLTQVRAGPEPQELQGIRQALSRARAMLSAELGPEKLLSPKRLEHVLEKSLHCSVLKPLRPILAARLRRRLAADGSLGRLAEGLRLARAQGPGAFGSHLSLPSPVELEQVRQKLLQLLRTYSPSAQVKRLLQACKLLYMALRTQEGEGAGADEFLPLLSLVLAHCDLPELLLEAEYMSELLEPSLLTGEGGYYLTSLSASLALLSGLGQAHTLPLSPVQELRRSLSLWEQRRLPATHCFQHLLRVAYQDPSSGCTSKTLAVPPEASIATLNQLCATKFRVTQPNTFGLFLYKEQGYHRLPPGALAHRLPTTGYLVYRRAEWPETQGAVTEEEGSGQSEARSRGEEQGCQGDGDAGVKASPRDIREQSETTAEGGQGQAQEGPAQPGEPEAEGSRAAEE
Neddyl block: inhibitors of cullin neddylation, primary screen, biochemical, TR-FRET, uHTS, NAE and Ubc12; 360,000 tested, 0.58% active; AID 651699, 2012; inhibition, % at 25 µM; in the data active = inhibition above about 36%
CSN deneddyl inh: inhibitors of CSN-mediated cullin deneddylation, primary screen, biochemical, fluorescence polarization, uHTS; COP9 signalosome complex subunit 5 (Homo sapiens), Q92905; Purified CSN, SCF-Nedd8-OG deneddylation; inhibition, % at 12.5 µM; 360,000 tested, 0.38% active; AID 651999, 2013;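 active = pattern-corrected inhibition above about 35%, with an unprinted fluorescence ratio check between 0.5 and 1.5, limit read from the data, passing the limit was not always enough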;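 also: 0% = enzyme with substrate and 100% = substrate without enzyme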
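Assay system: Purified human Csn5 enzyme expressed in HEK293T cells | Amount: Enzyme 0.24 nM | Measured by: Fluorescence polarization readout | Medium: Tris/NaCl/DTT buffer, pH 7.5 | Compound dosing: One concentration, 12.5 µM, 0.25% DMSO | Times: 90 min incubation of compound, enzyme and substrate at room temperature | Control set: no-enzyme wells high, enzyme-with-substrate wells low | Read-out: % inhibition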
TPT1 inhibitor: Candida albicans TPT1 enzyme inhibitors, primary screen, biochemical, fluorescence polarization; tRNA 2'-phosphotransferase TPT1 (Candida albicans SC5314); recombinant caTPT1, FP RNA substrate dephosphorylation; inhibition, % at 5 µM; 300,000 tested, 0.81% active; AID 1962, 2009;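 active = inhibition above the mean of all tested compounds plus 3 SD, set per screening campaign, cut at about 24% in these data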;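 also: plate controls were DMSO alone for no effect and ferristatin control at 100 nM for full effect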
HNF4A DNA FP: change in binding of human HNF4A to DNA, primary screen, biochemical, fluorescence polarization, FITC-DNA; 1 h; activity change, % at 10 µM; 360,000 tested, 0.3% active; in the data active = activity change above about 30%, passing the limit was not always enough
Rpn11 confirm: Rpn11 (PSMD14) deubiquitinase inhibitors, confirmation, biochemical, fluorescence polarization, single concentration; shares compounds with Rpn11 inh; purified human 26S proteasome, Ub4-pepOG fluorescence polarization; proteasome pretreated with epoxomicin; inhibition, % at 20 µM; 1,900 tested, 29% active
MMP-2 counter: MMP-2 enzyme inhibition, confirmation, counter-screen for RPN11 inhibitor project, biochemical, fluorescence, single concentration; inhibition, % at 20 µM; shares compounds with Rpn11 inh; 1,900 tested, 4% active; recombinant MMP-2, FRET peptide cleavage fluorescence;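 also: human MMP-2 activated beforehand with APMA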
Thrombin FP: bovine thrombin protease inhibition, confirmation, counter-screen for Rpn11 inhibitor project, biochemical, fluorescence polarization, single concentration; shares compounds with Rpn11 inh; bovine thrombin cleavage of Ub4-pepOG; inhibition, % at 20 µM; 1,900 tested, 13% active;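 active = mean inhibition at least 40% at 20 µM, or signal 3 deviations below plate average, so some actives read negative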;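 also: plate controls were thrombin with DMSO for no effect and buffer wells lacking thrombin for full effect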
The depositor's hits bear a star; i = inactive; x = no result given; + = active, no number. Rule as the data show it, unless noted: active = inhibition above about 40%; inactive = the rest.

SMILES	Rpn11 inh	Rin1 Abl inh	Neddyl block	CSN deneddyl inh	TPT1 inhibitor	HNF4A DNA FP	Rpn11 confirm	MMP-2 counter	Thrombin FP
CCOC(=O)/C(C#N)=C1\Nc2ccccc2N=C1N(CC(C)C)CC(C)C	26	-1	37	-1	23	2	x	x	x
CCCn1c(SCC(=O)NNC(=O)c2ccc(C)cc2)nnc1C(C)C	1	3	-14	4	-4	0	x	x	x
Cc1nnc(-c2ccco2)c2cn(-c3cccc(Br)c3)nc12	46*	-1	-6	51	11	-25	22	22	-4
COc1nc(-c2ccccc2)ccc1-c1noc(-c2cccs2)n1	46*	1	-270	7	4	4	28	-24	22
CC(C)(C)n1nnnc1C(c1ccccc1)N1CCN(c2ncc(C(F)(F)F)cc2Cl)CC1 (configuration not stated)	x	x	8	-3	x	1	x	x	x
O=C(N/N=C/c1ccc(-c2ccc([N+](=O)[O-])cc2)o1)c1cccnc1	85*	-5	-15	8	13	8	49*	-15	-17
O=C(Nn1cnnc1)c1ccc(Br)s1	51*	-6	3	-6	-2	6	-11	2	-9
C=CCn1c(=NC(=O)c2sc3ccccc3c2Cl)sc2cc(S(N)(=O)=O)ccc21	49*	-2	34	20	0	3	49*	-19	0
Cn1nc(C(F)(F)F)c(-c2cccc(C(F)(F)F)c2)c1NC(=O)c1nccnc1C(=O)O	15	1	1	-1	-1	0	x	x	x
CCOc1cc(/C=C2/C(=N)N3C(=NC2=O)SN=C3S(=O)(=O)CC)ccc1OC(=O)c1ccco1	56*	-4	-72	30	6	27	16	-5	4
CC(C)(C)c1ccc(S(=O)(=O)NCc2ccc(C(=O)N3CCCC3)cc2)cc1	-2	0	4	1	-5	0	x	x	x
O=C(N/N=C/c1cccc([N+](=O)[O-])c1)c1cccc(Br)c1	3	-2	-2	5	3	-4	x	x	x
Cc1ccc(-n2c(-c3ccco3)nc3nc4ccccc4nc32)cc1	46*	0	x	15	-2	8	43*	-9	-15
COCC(COS(N)(=O)=O)Cc1ccccc1 (configuration not stated)	-2	0	-23	-4	0	-2	x	x	x
C#CCOCCOCCOCCNc1nc(N2CCN(C(=O)[C@H](CCC(=O)O)n3cc(C(N)[C@H](C)CC)nn3)CC2)nc(N2CCN(C(=O)[C@H](Cc3cc4ccccc4[nH]3)n3cc(C(N)[C@H](C)CC)nn3)CC2)n1 (some centres not stated)	x	x	x	x	0	x	x	x	x
NC1=C([N+](=O)[O-])C(c2ccc(F)cc2)C2=C(CCCC2=O)O1 (configuration not stated)	-2	-2	-2	6	2	0	x	x	x
O=C(Nc1ccc(Cl)cc1)N1CCCN(c2ccc(C(F)(F)F)cc2[N+](=O)[O-])CC1	2	-2	-10	1	-6	-1	x	x	x
CCCCN(C)CC(O)Cn1cc(/C=C/C(=O)c2ccc(OCC)cc2)c2ccccc21 (configuration not stated)	x	x	x	x	17	x	x	x	x
O=C(CCCN1C(=O)/C(=C/c2cccs2)SC1=S)NNC(=O)c1ccncc1	47*	-4	-11	12	2	3	-7	20	1
O=C(NCc1ccco1)c1cccc(N2CCCC2=O)c1	+	6	6	3	-6	27	-13	-35	-14
Cc1ccc(Cc2c(-c3ccco3)nc3c4ccccc4ccn23)cc1	44*	5	33	22	x	18	35	40*	-8
CC(C)Cn1c(N)c(C(=O)COC(=O)c2cc(-c3ccco3)nc3ccccc23)c(=O)n(C)c1=O	41*	1	-24	32	16	0	4	-37	10
CC1CCN(c2c(NCC3CCC(C(=O)NCc4ccccc4Cl)CC3)c(=O)c2=O)CC1 (configuration not stated)	-1	0	3	5	-5	3	x	x	x
O/C(=C\c1nc2ccccc2[nH]1)c1cccs1	0	-3	-10	1	-2	-3	x	x	x
C=CCn1cnc2c(c1=O)c1nc3ccccc3nc1n2/N=C/c1cccc(OC)c1OC	192*	-1	11	59*	-3	2	5	-25	-2
SMILES	Rpn11 inh	Rin1 Abl inh	Neddyl block	CSN deneddyl inh	TPT1 inhibitor	HNF4A DNA FP	Rpn11 confirm	MMP-2 counter	Thrombin FP
Cc1ccc(S(=O)(=O)/N=C2/NC(=O)/C(=C/c3ccc(Br)o3)S2)cc1	61*	-3	10	34	16	12	28	-8	18
Cc1ccc(-c2ccc3nnc(SCC(=O)NCC4CCCO4)n3n2)cc1 (configuration not stated)	-3	-1	20	-2	0	-2	x	x	x
CCC(C)N1C(=O)CCC1C(=O)N1CCN(c2ccc(F)cc2)CC1 (configuration not stated)	-2	-5	4	0	4	3	x	x	x
O=[N+]([O-])c1ccc(Sc2cccc3cccnc23)c([N+](=O)[O-])c1	71*	1	-10	-2	1	-4	57*	-11	0
Cc1[nH]n(-c2nc(-c3ccc(Cl)cc3)cs2)c(=O)c1N=Nc1ccc(O)cc1	42*	-6	-57	-9	7	14	-5	-24	-3
Cc1cc2nc(/C=C/c3nc4cc(C)c(C)cc4[nH]3)[nH]c2cc1C	56*	1	x	5	13	25	4	-5	-30
NC(=O)c1ccc(NC(=O)CCC(=O)N2CCN(S(=O)(=O)c3ccc(Cl)cc3)CC2)cc1	-2	-3	4	-3	1	-3	x	x	x
O=NN(CC(=O)NN=CC=Cc1ccccc1)CC(=O)NN=CC=Cc1ccccc1	72*	7	-11	7	x	0	21	-7	-31
